An excerpt weighted towards active compounds, which were near 1.3% of everything screened.
Casp6 inh: inhibitors of human caspase-6. P55212. purified caspase-6, Z-VEID-R110 cleavage fluorescence. inhibition, % at 12.5 µM. hit rate 0.53% among 350,000;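 active = mean inhibition across replicates at least about 35%, with every replicate also reaching that limit, limit read from the data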
Target sequence (P55212 24-179 limits assumed): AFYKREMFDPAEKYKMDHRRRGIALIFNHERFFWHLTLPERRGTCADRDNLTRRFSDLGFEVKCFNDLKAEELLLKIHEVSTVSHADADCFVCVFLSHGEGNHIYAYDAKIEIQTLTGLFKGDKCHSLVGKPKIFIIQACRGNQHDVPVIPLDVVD
Target sequence (P55212 194-293 limits assumed): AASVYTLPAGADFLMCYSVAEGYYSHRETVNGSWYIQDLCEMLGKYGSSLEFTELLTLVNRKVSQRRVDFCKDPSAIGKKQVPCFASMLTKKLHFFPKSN
ASAP1 inh: blocks human ASAP1-stimulated Arf1 GTP hydrolysis; AID 624377; inhibition, % at 16.5 µM; Q9ULH1; hit rate 0.19% among 360,000; GDP FP detection; in the data active = inhibition above about 25%
Target sequence (Q9ULH1 325-724 limits assumed): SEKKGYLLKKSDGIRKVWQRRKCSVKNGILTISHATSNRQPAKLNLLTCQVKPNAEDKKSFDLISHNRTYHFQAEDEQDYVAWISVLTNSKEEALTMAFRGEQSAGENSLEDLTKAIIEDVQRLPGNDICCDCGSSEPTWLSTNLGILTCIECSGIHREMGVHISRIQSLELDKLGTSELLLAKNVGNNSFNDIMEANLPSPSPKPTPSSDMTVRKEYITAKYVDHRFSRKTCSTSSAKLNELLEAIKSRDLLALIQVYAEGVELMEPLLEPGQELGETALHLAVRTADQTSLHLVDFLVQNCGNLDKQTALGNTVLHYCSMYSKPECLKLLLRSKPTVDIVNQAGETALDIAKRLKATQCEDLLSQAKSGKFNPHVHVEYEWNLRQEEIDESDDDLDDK
TDP2 absorb: blocks human TDP2 phosphodiesterase activity | O95551 | recombinant TDP2, T5PNP hydrolysis, p-nitrophenol absorbance 415 nm | inhibition, % at 12.8 µM | hit rate 0.34% among 370,000 | AID 720702;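 active = inhibition above the mean of all tested compounds plus 3 SD, set per campaign, cut at about 25% in these data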
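Read-out basis: percent inhibition. System: recombinant human TDP2. Buffer or medium: Mg2+-containing Tris-HCl buffer, pH 7.5. Repeats: single replicate. Timing: reaction 2 h, 37 °C. Benchmarks: high control without enzyme, low control DMSO plus TDP2. Probe or stimulus: 5 mM T5PNP. Doses: 12.8 µM only. Measured by: epi absorbance of p-nitrophenol freed from T5PNP by hydrolysis.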
ARFGAP1 inhibitor: inhibits rat ARF GTPase activating protein 1; Q62848; Arfgap1-stimulated ARF1 GTP hydrolysis, GDP FP detection; inhibition, % at 16.5 µM; hit rate 0.26% among 360,000; AID 651572;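 active = inhibition above a per-plate limit, mean inhibition of low control wells plus 3 SD, cut at about 25% in these data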
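material = rat Arfgap1 catalytic domain, aa 1-136 | also added = human ARF1(Δ1-17)-GTP substrate | compound dosing = one concentration, 16.5 µM, DMSO 1.26% | times = GTP hydrolysis reaction 2 h at 25 °C | measured by = FP, GDP Alexa 633 tracer displaced from anti-GDP antibody, 620/688 nm | evaluation = percent inhibition of Arfgap1-stimulated GTP hydrolysis | replication = single well per compound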
LEDGF integ inh: blocks HIV-1 LEDGF/p75-dependent DNA integration; TR-FRET IN-LEDGF/p75 DNA integration, Eu/Cy5; inhibition, % at 3.7 µM; AID 743269; hit rate 0.64% among 370,000;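 active = inhibition above the screen-wide mean plus 3 SD, cut at about 13% in these data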;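 also: signal is the Cy5 over europium emission ratio at 671 and 618 nm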
ASAP1 GAP conf: ASAP1 inhibition confirmed. shares compounds with ASAP1 inh. ASAP1-stimulated Arf1 GTPase, GDP fluorescence polarization. inhibition, % at 16.5 µM. hit rate 37% among 620;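 active = mean inhibition over triplicates exceeds the hit threshold derived for the earlier primary screening run, cut at about 25% in these data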
ARFGAP1 inh conf: confirmation of rat ARFGAP1 inhibitors; hit rate 30% among 890; ARFGAP1-stimulated ARF1 GTP hydrolysis, GDP tracer FP; inhibition, % at 16.5 µM; shares compounds with ARFGAP1 inhibitor;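 active = average inhibition over triplicates above the hit cutoff set in the earlier primary screen, cut at about 25% in these data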
A number is an active result; - = inactive; . = no result shown; + = active, no number.

SMILES	Casp6 inh	ASAP1 inh	TDP2 absorb	ARFGAP1 inhibitor	LEDGF integ inh	ASAP1 GAP conf	ARFGAP1 inh conf
COc1cc(C2C3=C(COC3=O)Oc3cc4c(cc32)OCO4)cc(OC)c1OC (stereo unspecified)	-	-	-	-	-	.	.
C[n+]1c(-c2ccc(C=NNC(=O)c3ccc(C(=O)NN=Cc4ccc(-c5cn6ccccc6[n+]5C)cc4)cc3)cc2)cn2ccccc21	-	41.5	-	65.9	31.1	50.4	90.0
Fc1ccccc1-c1nc(NC2CCCC2)c2ccccc2n1	-	-	-	-	-	.	.
Cc1ccc2nc(SCC(=O)N3CCC(C)CC3)nc(=O)n2c1	-	36.8	-	62.0	-	42.9	69.2
CC(=O)c1cccc(NC(=O)c2cccc3c(-c4cccnc4)coc23)c1	-	34.6	-	25.5	-	26.3	29.2
O=C(NNc1ccccc1C(F)(F)F)c1cccs1	-	-	-	-	-	.	.
CCOc1ccc(C(=O)Nc2cccc(-c3cc4ccccc4oc3=O)c2)cc1[N+](=O)[O-]	.	25.9	-	42.4	-	36.8	46.4
COc1ccc2cc(C(=O)N/N=C/c3cc(OC)c(OC)c(OC)c3)[nH]c2c1	-	-	-	-	-	.	.
O=c1[nH]c(SCc2nc3ccccc3c(=O)n2-c2ccccc2C(F)(F)F)nc2ccccc12	.	-	-	-	-	.	.
COc1cccc(/C=N/NC(=O)N/N=C/c2cccc(OC)c2O)c1O	-	31.2	-	63.6	-	81.2	94.6
COc1ccc(/C=N/NC(=O)c2cc3c(ccc4ccccc43)o2)cc1OC	-	102.1	-	75.6	-	114.9	82.0
N#C[C@H]1[C@@H](c2ccccc2C2=CCCC2)[C@@H](CO)N1C(=O)C1CCOCC1	-	.	.	.	.	.	.
Cc1cc([N+](=O)[O-])c(C)cc1-c1ccc(/C=N/NC(=O)Cn2nnnc2N)o1	-	64.6	-	67.0	-	-	35.1
COc1ccc(-c2n[nH]c(=S)n2Cc2ccccc2)cc1OC	-	-	-	-	-	.	.
CCCCN(CC)CCCNC(=O)c1cc2c(-c3ccc(OC)c(OC)c3)nn(C)c2s1	-	34.2	-	26.5	-	72.4	74.1
CCOc1ccccc1NC(=O)c1ccc(OCC)c([N+](=O)[O-])c1	-	-	-	-	-	.	.
O=C(Nc1cccc(-c2cn3ccccc3n2)c1)c1cc2ccccc2oc1=O	-	35.6	-	47.0	-	62.1	72.3
COc1cccc(OC)c1-c1nn2c(-c3cc(-c4ccccc4)n[nH]3)nnc2s1	.	129.4	-	130.1	-	167.4	182.5
CCNC(=O)C[C@@H]1CC[C@@H]2[C@H](COc3ccc(NC(=O)c4cccc(OC)c4)cc3C(=O)N2C)O1	-	.	.	.	.	.	.
COc1ccc(-c2cc(C(=O)OCC(=O)c3c(N)n(C)c(=O)n(C)c3=O)c3ccccc3n2)cc1	-	-	-	-	-	.	.
O=C(Nc1cccc(-c2cnc3ccccc3n2)c1)c1cccc(NC(=O)c2ccco2)c1	.	101.8	-	100.7	-	90.7	126.5
COc1ccccc1-c1ccc(/C=C2/C=C(C)OC2=O)o1	.	-	-	-	-	.	.
O=C(N/N=C/c1ccc(Cl)c([N+](=O)[O-])c1)c1ccc2c(c1)OCCO2	-	82.5	-	65.5	-	103.7	99.2
COc1ccc(/C=N\NC(=O)c2cc3c(ccc4ccccc43)o2)cc1O	-	72.5	-	27.9	-	95.7	75.9
Cc1ccc([N+](=O)[O-])cc1-c1ccc(/C=C(\C#N)c2[nH]nc(N)c2C#N)o1	-	41.2	-	45.2	-	55.6	57.5
SMILES	Casp6 inh	ASAP1 inh	TDP2 absorb	ARFGAP1 inhibitor	LEDGF integ inh	ASAP1 GAP conf	ARFGAP1 inh conf
Cc1ccc(-c2nn(-c3ccccc3)cc2/C=C/C(=O)Nc2nccs2)cc1	.	34.0	-	52.1	-	-	68.2
Cn1c(=O)c2cc(NCc3ccccc3)nnc2n(C)c1=O	.	43.7	75.5	27.8	-	-	-
O=C(Nc1ccc(-c2nc3ccc(NC(=O)c4cccs4)cc3[nH]2)cc1)c1cccs1	.	36.5	-	73.0	-	73.6	123.7
CCOc1ccc(C(=O)Nc2cc(-c3nc4ccccc4[nH]3)ccc2Cl)cc1[N+](=O)[O-]	-	68.5	-	109.4	-	123.2	151.3
COCCCN1C(=O)N(c2ccc(F)cc2)C(=O)C1CC(=O)Nc1ccccc1 (stereo unspecified)	-	-	-	-	-	.	.
CC1CCc2sc3c(c2C1)c(=O)n(CC(=O)O)c(=O)n3Cc1ccc(Cl)cc1 (stereo unspecified)	.	-	-	-	-	.	.
COc1ccc(-n2c(C)cc(C=O)c2C)cc1Cl	.	-	-	-	-	.	.
CCN1CCN(Cc2ccc(NC(=O)c3cc(NC(=O)c4cncc(-c5cccs5)c4)cc(OC)c3)cc2C(F)(F)F)CC1	-	37.4	-	52.0	-	81.6	91.6
COc1ccccc1-c1ccc2c(c1)[C@@H]1[C@@H](CCN1C(=O)C1CCCCC1)[C@@H](CO)N2	-	.	.	.	.	.	.
Oc1cccc(C=Nc2cccc3ccccc23)c1O	-	-	-	-	-	.	.
Nc1ccc2nc(-c3cccc(-c4nc5ccc(N)cc5[nH]4)n3)[nH]c2c1	-	+	-	+	-	+	+
Cc1cc(C)c(S(=O)(=O)N(C)Cc2cnn(C)c2)c(C)c1	.	-	-	-	-	.	.
CN(Cc1ccccc1F)C(=O)CN1c2cccc3cccc(c23)S1(=O)=O	-	29.9	-	29.0	-	41.0	50.5
O=C(Nc1nc(-c2ccco2)c(-c2ccco2)s1)c1ccc(F)cc1F	-	-	-	-	-	.	.
COc1ccc([N+](=O)[O-])cc1NC(=O)c1ccc(Br)s1	-	38.0	-	36.1	-	53.7	67.8
COc1cccc(C=NNC(=O)c2ccncc2)c1O	-	-	-	-	-	.	.
COC(=O)c1ccc(NC(=O)c2cn(-c3ccccc3)nc2-c2ccncc2)cc1	.	30.7	-	29.5	-	51.0	61.2
COc1ccccc1C=NNC(=O)NN=Cc1ccccc1OC	-	29.9	-	57.5	-	52.5	67.5
COc1cccc(/C=C2/Sc3ccc(C(=O)NCCN4CCCCCC4)cc3NC2=O)c1	-	31.1	-	29.0	-	35.8	37.2
Cc1ccccc1CNC(=O)Cc1cccs1	-	-	-	-	-	.	.
O=S(=O)(c1cc(Br)c(Cl)s1)N1CCCC1	-	-	-	-	-	.	.
NC(=O)C1CCN(C(=O)C2CC(=O)N(c3ccc(F)cc3)C2)CC1 (stereo unspecified)	-	-	-	-	-	.	.
O=C(Cn1cncc1-c1ccc([N+](=O)[O-])cc1)Nc1cccc2ccccc12	.	28.3	-	41.3	-	37.2	45.7
